Format in all cases: functional
For assay [1], the system named is Escherichia coli. Put plainly: Antibacterial activity against Escherichia coli ATCC 25922 after 24 to 72 hrs by cup plate method. In outline: (§1)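 MIC by cup plate method on Mueller Hinton agar plates containing compound at 0 (control), 1, 2, 3, 5, 10, 15, 20, 30 or 40 µg/mL. Plates were prepared per NCCLS M7-A5 and incubated at 37 °C. They were examined after 24 h and, where necessary, incubated further for 72 h. The MIC was taken as the lowest concentration giving inhibition.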

Assay [2] deals with Aspergillus niger. Description: Antifungal activity against Aspergillus niger NCIM 545 after 48 hrs by agar cup plate method. In outline: (§2)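 Agar cup plate diffusion with compounds dissolved in DMSO. Bacteria (B. subtilis, E. coli) were grown on Mueller Hinton agar at 37 ± 0.5 °C. Fungi (C. albicans, A. niger) were grown on Czapek Dox medium at 28 ± 0.5 °C. Incubation was 48 h. The read-out was the diameter of the inhibition zone, averaged over three independent determinations.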

In assay [3] the test system is Candida albicans. Description: Antifungal activity against Candida albicans MTCC 277 after 24 to 72 hrs by cup plate method. An outline of the steps: as §1
The test system of assay [4] is Bacillus subtilis. Description: Antibacterial activity against Bacillus subtilis NCIM 2250 after 48 hrs by agar cup plate method. An outline of the steps:
as §2

The subject of assay [5] is Escherichia coli. Put plainly: Antibacterial activity against Escherichia coli ATCC 25922 after 48 hrs by agar cup plate method. In outline:
as §2

The subject of assay [6] is Candida albicans. Description: Antifungal activity against Candida albicans MTCC 277 after 48 hrs by agar cup plate method. An outline of the steps: as §2
Assay [7] concerns Aspergillus niger. Description: Antifungal activity against Aspergillus niger NCIM 545 after 24 to 72 hrs by cup plate method. An outline of the steps: as §1
Assay [8] has as its system Bacillus subtilis. Put plainly: Antibacterial activity against Bacillus subtilis NCIM 2250 after 24 to 72 hrs by cup plate method. An outline of the steps:
as §1

The text below walks through data of ChEMBL document CHEMBL1177890, “Synthesis and biological evaluation of new 2-chloro-3-((4-phenyl-1H-1,2,3-triazol-1-yl)methyl)quinoline derivatives via click chemistry approach” (2010).

≈ marks a conversion by molar mass, not a printed value.

As for `Cc1ccc2nc(Cl)c(Cn3cc(-c4ccccc4)nn3)cc2c1`, the minimum inhibitory concentration (MIC) with Escherichia coli [1] amounted to 15 µg/mL (≈ 44.8 µM); in the assay with Candida albicans [3], 15 µg/mL (≈ 44.8 µM); against Aspergillus niger [7], 10 µg/mL (≈ 29.9 µM); with Bacillus subtilis [8], 25 µg/mL (≈ 74.7 µM). Further, the “diameter of the inhibition zone (DIZ)” value in the assay on Aspergillus niger [2] was 16.1 mm; in the assay with Bacillus subtilis [4], 11.4 mm; in the assay with Escherichia coli [5] it was 14 mm; with Candida albicans [6], 14.7 mm.

Turning to `Cc1ccc2cc(Cn3cc(-c4ccccc4)nn3)c(Cl)nc2c1`, the MIC was determined as 15 µg/mL (≈ 44.8 µM) with Escherichia coli [1], 10 µg/mL (≈ 29.9 µM) with Candida albicans [3] and 10 µg/mL (≈ 29.9 µM) against Bacillus subtilis [8]. For the same molecule, the “diameter of the inhibition zone (DIZ)” value came out at 16.6 mm in the assay on Bacillus subtilis [4], 14 mm in the assay with Escherichia coli [5] and 16.4 mm in the assay with Candida albicans [6].

In the case of `CCOc1ccc2nc(Cl)c(Cn3cc(-c4ccccc4)nn3)cc2c1`, the “diameter of the inhibition zone (DIZ)” value with Aspergillus niger [2] stood at 12.8 mm; with Candida albicans [6], 16.5 mm. The molecule further yielded a minimum inhibitory concentration (MIC) in the assay on Candida albicans [3] of 10 µg/mL (≈ 27.4 µM).

Take `Cc1cccc2cc(Cn3cc(-c4ccccc4)nn3)c(Cl)nc12`: the MIC came to 20 µg/mL (≈ 59.7 µM) with Escherichia coli [1], 25 µg/mL (≈ 74.7 µM) with Candida albicans [3], 20 µg/mL (≈ 59.7 µM) in the assay on Aspergillus niger [7] and 20 µg/mL (≈ 59.7 µM) in the assay on Bacillus subtilis [8]. In addition, the “diameter of the inhibition zone (DIZ)” value is listed as 12.7 mm with Aspergillus niger [2], 12 mm in the assay on Bacillus subtilis [4], 12 mm in the assay with Escherichia coli [5] and 13.4 mm in the assay on Candida albicans [6].

Take `CCc1cccc2cc(Cn3cc(-c4ccccc4)nn3)c(Cl)nc12`: the MIC against Escherichia coli [1] came to 15 µg/mL (≈ 43 µM); with Candida albicans [3] it was 15 µg/mL (≈ 43 µM); in the assay on Bacillus subtilis [8] it was 10 µg/mL (≈ 28.7 µM). In addition, the “diameter of the inhibition zone (DIZ)” value in the assay with Bacillus subtilis [4] is given as 16.1 mm; with Escherichia coli [5], 15.9 mm; in the assay with Candida albicans [6] it was 14 mm.

In the case of `Clc1nc2ccccc2cc1Cn1cc(-c2ccccc2)nn1`, the MIC in the assay with Escherichia coli [1] came to 15 µg/mL (≈ 46.8 µM); against Candida albicans [3] it was 15 µg/mL (≈ 46.8 µM); in the assay on Aspergillus niger [7], 20 µg/mL (≈ 62.3 µM); with Bacillus subtilis [8], 15 µg/mL (≈ 46.8 µM). Also, the “diameter of the inhibition zone (DIZ)” value in the assay on Aspergillus niger [2] was determined as 10 mm; with Bacillus subtilis [4] it was 13.5 mm; in the assay on Escherichia coli [5], 12 mm; in the assay with Candida albicans [6], 16 mm.

On to `COc1ccc2cc(Cn3cc(-c4ccccc4)nn3)c(Cl)nc2c1`, for which the MIC amounted to 10 µg/mL (≈ 28.5 µM) with Escherichia coli [1], 15 µg/mL (≈ 42.8 µM) in the assay on Candida albicans [3], 20 µg/mL (≈ 57 µM) in the assay on Aspergillus niger [7] and 10 µg/mL (≈ 28.5 µM) with Bacillus subtilis [8]. Moreover, the “diameter of the inhibition zone (DIZ)” value with Bacillus subtilis [4] was determined as 16 mm; in the assay with Escherichia coli [5], 16.4 mm; in the assay with Candida albicans [6], 14 mm.

As to `CN[C@@H]1[C@H](O[C@H]2[C@H](O[C@H]3[C@H](O)[C@@H](O)[C@H](N=C(N)N)[C@@H](O)[C@@H]3N=C(N)N)O[C@@H](C)[C@]2(O)C=O)O[C@@H](CO)[C@H](O)[C@H]1O` [STREPTOMYCIN], the MIC against Escherichia coli [1], against Aspergillus niger [7] and in the assay with Bacillus subtilis [8] was 5 µg/mL (≈ 8.6 µM) each time. Moreover, the “diameter of the inhibition zone (DIZ)” value turned out to be 16.5 mm with Bacillus subtilis [4] and 16.1 mm in the assay with Escherichia coli [5].

Regarding `COc1ccc2nc(Cl)c(Cn3cc(-c4ccccc4)nn3)cc2c1`, the “diameter of the inhibition zone (DIZ)” value in the assay with Aspergillus niger [2] amounted to 16.3 mm; in the assay on Bacillus subtilis [4] it was 16.7 mm; in the assay with Candida albicans [6] it was 15.7 mm. In addition, the MIC came to 15 µg/mL (≈ 42.8 µM) against Candida albicans [3], 15 µg/mL (≈ 42.8 µM) with Aspergillus niger [7] and 10 µg/mL (≈ 28.5 µM) with Bacillus subtilis [8].

Take `COC1=CC(=O)C[C@@H](C)[C@]12Oc1c(Cl)c(OC)cc(OC)c1C2=O` [GRISEOFULVIN]: the “diameter of the inhibition zone (DIZ)” value with Aspergillus niger [2] is on record as 16.6 mm; in the assay with Candida albicans [6], 16.9 mm. The molecule further registered an MIC against Candida albicans [3] of 5 µg/mL (≈ 14.2 µM).
